Published values of several laboratories.
Each line is one published result; the experiments were not run side by side.
Target: Cyclin-dependent kinase-like 1 (CDKL1, Homo sapiens, UniProt Q00532)

c1cnn2ncc(-c3ccnc(N4CCC45COC5)n3)c2c1  remaining binding (binding; 1 µM): 59%
COc1ncc2cc3ccccc3nc2c1C#N  remaining binding (binding; competition with immobilised ligand; 5 µM): 100%
F[C@@H]1CCN(c2nccc(-c3cnn4ncccc34)n2)C1  remaining binding (binding; 1 µM): 89%
O=C(Nc1c[nH]nc1C(=O)NC1CCNCC1)c1cc(F)cc(F)c1  remaining binding (binding; competition with immobilised ligand; 1 µM): 95%
O=C(c1ccc(Nc2ncc(Cl)c(-c3cc4ccccc4s3)n2)cc1)N1CCC(N2CCCC2)CC1  remaining binding (binding; competition with immobilised ligand; 1 µM): 51%
Nc1ncc2c(n1)-c1c([nH]c3ccc(C#CC4CC4)cc13)CCCC2  remaining binding (binding; competition with immobilised ligand; 1 µM): 81%
O=C1NC(c2ccccn2)Sc2ccccc21 (centres unmarked)  remaining binding (cell-free assay; competition with immobilised ligand; 1 µM): 75%
CCN1CCN(Cc2ccc(C(=O)Nc3ccc(C)c(Oc4ccc5c(c4)CC(=O)N5)c3)cc2C(F)(F)F)CC1  remaining binding (binding; competition with immobilised ligand; 1 µM): 100%
Cc1cc(-n2nc(Cc3cc(F)cc(C(F)(F)F)c3)nc2C)ccc1C(N)=O  remaining binding (cell-free assay; competition with immobilised ligand; 1 µM): 71%
CN(C)c1ncc(F)c(-c2cnn3ncccc23)n1  remaining binding (binding; 1 µM): 100%
CC(=O)Nc1c(C(C)=O)c(=O)n(C)c2nc(-c3ccc(Cl)cc3Cl)c(-c3ccc(Cl)cc3)cc12  remaining binding (cell-free assay; competition with immobilised ligand; 1 µM): 100%
C[C@@H]1CCN(c2nccc(-c3cnn4ncccc34)n2)C1  remaining binding (binding; 1 µM): 70%
CCS(=O)(=O)c1cc2cc(C[C@](O)(CC(C)(C)c3ccc(F)cc3C(N)=O)C(F)(F)F)[nH]c2cn1  remaining binding (cell-free assay; competition with immobilised ligand; 1 µM): 81%
N[C@H]1CCN(c2nccc(-c3cnn4ncccc34)n2)C1  remaining binding (binding; 1 µM): 80%
COc1cnc(Nc2cccc(S(N)(=O)=O)c2)nc1N1CCN(c2ccccc2)CC1  remaining binding (binding; competition with immobilised ligand; 1 µM): 86%
O=C(NCCCN1CCOCC1)c1ccc(Nc2nccc(-c3cc4ccccc4s3)n2)cc1  remaining binding (binding; competition with immobilised ligand; 1 µM): 54%
N#Cc1ccc(Nc2ccc3[nH]c(=O)[nH]c3c2)c(Cl)c1  remaining binding (binding; competition with immobilised ligand; 1 µM): 84%
O=C(c1ccc(Nc2ncc(Cl)c(-c3ccc(Cl)s3)n2)cc1)N1CCC(N2CCCC2)CC1  remaining binding (binding; competition with immobilised ligand; 1 µM): 32%
C[C@H](c1ccnc(Nc2nc3ccc(-c4cc(N(C)C)ncn4)cc3[nH]2)c1)N1CCN(C(=O)CC(F)(F)F)CC1  remaining binding (binding; competition with immobilised ligand; 0.1 µM): 100%
CN(C)c1nccc(-c2cnc3ncccn23)n1  remaining binding (binding; 1 µM): 100%
